Assay results published in article PMC3825860 (Journal of Ginseng Research, 2013).

Legend:
[1] = assay type: in vivo, human
Summary of the method: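 10 healthy male Korean volunteers, fasted from the night before until 1 PM, took 9 g extract orally with 100 mL water at 8 AM. Heparinised blood was drawn predose and at 4–14 h hourly, 24 and 36 h, and plasma was stored at -70℃. LC-MS/MS used a digoxin internal standard, an ODS column with methanol:water gradient, and 2–100 ng/mL plasma standards. Non-compartmental analysis used trapezoidal AUC, reported as mean±SD.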

[2] = oral ginseng powder, healthy men, some individual variation; cited from earlier work

| SMILES | AUC(0-inf) ([1]; male, human, plasma, po) [ng·h/mL] | AUC(0-t) ([1]; male, human, plasma, po) [ng·h/mL] | half-life ([1]; male, human, plasma, po) [h] | plasma concentration at 36 h after taking the extract ([1]; single oral 9 g Korean Red Ginseng extract, detected in 8 subjects) [ng/mL] | time of detection after oral administration [2] [h] |
| --- | --- | --- | --- | --- | --- |
| CC(C)=CCC[C@](C)(O[C@@H]1O[C@H](CO[C@@H]2O[C@H](CO)[C@@H](O)[C@H](O)[C@H]2O)[C@@H](O)[C@H](O)[C@H]1O)[C@H]1CC[C@]2(C)[C@@H]1[C@H](O)C[C@@H]1[C@@]3(C)CC[C@H](O[C@@H]4O[C@H](CO)[C@@H](O)[C@H](O)[C@H]4O[C@@H]4O[C@H](CO)[C@@H](O)[C@H](O)[C@H]4O)C(C)(C)[C@@H]3CC[C@]12C [Ginsenoside Rb1, ginsenoside Rb1] | 308 ± 146 | 102 ± 51 | 58.5 ± 14.3 | – | – |
| CC(C)=CCC[C@](C)(O[C@@H]1O[C@H](CO)[C@@H](O)[C@H](O)[C@H]1O)[C@H]1CC[C@]2(C)[C@@H]1[C@H](O)C[C@@H]1[C@@]3(C)CC[C@H](O)C(C)(C)[C@@H]3CC[C@]12C [Compound K, 20-O-β-Ɗ-glucopyranosyl-20(S)-protopanaxadiol] | – | – | – | 0.90 ± 0.74 | 8 |
